Assay results reported in ChEMBL document CHEMBL1123096, “Alpha-adrenoreceptor reagents. 3. Synthesis of some 2-substituted 1,4-benzodioxans as selective presynaptic alpha 2-adrenoreceptor antagonists” (J Med Chem, 1985).

What was measured:
[1] = molecular target: Adrenergic receptor alpha (Rattus norvegicus) (UniProt P15823+P23944+P43140+P22086+P19328+P22909); test: Selectivity as ratio […] against alpha-2 receptor to that of alpha-1 receptor.; assay type: protein assay
[2] = molecular target: T1, Adrenergic receptor alpha-2 (Rattus norvegicus) (UniProt P22086+P19328+P22909); test: Alpha-2 adrenergic receptor antagonist activity compared to idazoxan; assay type: functional
How it was run: (§1)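 Vas deferens from rat or mouse; the mouse tissue was in Mg-free Krebs at 30 °C under 0.5 g tension, stimulated at 0.1 Hz, 3 ms, 100–140 V, giving a twitch of about 100 mg. […] Standard curves were run before and after the test curve.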

[3] = molecular target: T1, Adrenergic receptor alpha-2 (Rattus norvegicus); test: Presynaptic antagonist activity towards alpha-2 adrenergic receptor.; assay type: functional; how it was run: as §1
[4] = molecular target: T2, Adrenergic receptor alpha-1 (Rattus norvegicus) (UniProt P15823+P23944+P43140); test: Alpha-1 adrenergic receptor antagonist activity relative to idazoxan.; assay type: functional
How it was run: (§2)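 The agonist was phenylephrine, tested on isolated rat anococcygeus under 0.5 g initial tension. At least five phenylephrine dose-response curves were run alone, then at least four in the presence of the analogue.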

[5] = molecular target: T3, Adrenergic receptor alpha-2 (Rattus norvegicus, UniProt P22086+P19328+P22909); test: Alpha-2 adrenergic receptor antagonist activity in a rat vas deferens assay. Values ranges from 7.77-8.21; assay type: functional, tissue-based
T3 sequence (P22086 whole entry): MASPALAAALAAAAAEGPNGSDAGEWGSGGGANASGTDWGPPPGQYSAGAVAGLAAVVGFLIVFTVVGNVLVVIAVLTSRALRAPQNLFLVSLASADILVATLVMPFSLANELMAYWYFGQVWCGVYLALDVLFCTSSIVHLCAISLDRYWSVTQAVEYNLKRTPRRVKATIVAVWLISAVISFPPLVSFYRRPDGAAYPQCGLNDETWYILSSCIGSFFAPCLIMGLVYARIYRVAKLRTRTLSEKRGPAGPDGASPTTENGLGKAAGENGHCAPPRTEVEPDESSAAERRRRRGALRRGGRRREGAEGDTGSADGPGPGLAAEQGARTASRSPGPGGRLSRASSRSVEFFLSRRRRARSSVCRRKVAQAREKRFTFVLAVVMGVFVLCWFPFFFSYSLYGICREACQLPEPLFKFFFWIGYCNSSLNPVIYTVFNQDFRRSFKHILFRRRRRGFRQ
T3 sequence (P19328 whole entry): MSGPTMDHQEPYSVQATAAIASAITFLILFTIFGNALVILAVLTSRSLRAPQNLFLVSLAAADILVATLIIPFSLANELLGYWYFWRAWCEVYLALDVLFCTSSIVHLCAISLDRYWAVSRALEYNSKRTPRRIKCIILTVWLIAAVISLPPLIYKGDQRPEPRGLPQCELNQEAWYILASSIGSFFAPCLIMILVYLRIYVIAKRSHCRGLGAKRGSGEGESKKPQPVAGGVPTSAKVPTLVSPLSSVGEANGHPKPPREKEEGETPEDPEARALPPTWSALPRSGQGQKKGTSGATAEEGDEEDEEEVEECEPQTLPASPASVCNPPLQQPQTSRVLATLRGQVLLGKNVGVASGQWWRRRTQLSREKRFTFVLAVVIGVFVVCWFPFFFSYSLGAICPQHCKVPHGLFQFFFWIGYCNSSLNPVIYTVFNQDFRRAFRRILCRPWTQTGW
T3 sequence (P22909 whole entry): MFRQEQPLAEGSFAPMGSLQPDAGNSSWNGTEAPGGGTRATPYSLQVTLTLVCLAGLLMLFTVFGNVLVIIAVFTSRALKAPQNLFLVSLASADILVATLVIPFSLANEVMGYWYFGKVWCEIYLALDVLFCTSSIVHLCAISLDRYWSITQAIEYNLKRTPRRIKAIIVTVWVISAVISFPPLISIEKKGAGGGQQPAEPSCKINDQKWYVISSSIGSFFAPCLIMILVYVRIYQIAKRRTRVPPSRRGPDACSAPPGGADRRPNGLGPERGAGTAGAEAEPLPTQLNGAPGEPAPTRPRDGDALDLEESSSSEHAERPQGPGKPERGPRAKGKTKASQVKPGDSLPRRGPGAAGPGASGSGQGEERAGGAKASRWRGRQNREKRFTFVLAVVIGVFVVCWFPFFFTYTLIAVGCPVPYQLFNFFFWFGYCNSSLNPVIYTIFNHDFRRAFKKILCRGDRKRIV

[6] = molecular target: T4, Adrenergic receptor alpha-1 (Rattus norvegicus, UniProt P15823+P23944+P43140); test: Alpha-1 adrenergic receptor activity in a rat anococcygeus. Values ranges from 5.49-6.90
T4 sequence (P15823 whole entry): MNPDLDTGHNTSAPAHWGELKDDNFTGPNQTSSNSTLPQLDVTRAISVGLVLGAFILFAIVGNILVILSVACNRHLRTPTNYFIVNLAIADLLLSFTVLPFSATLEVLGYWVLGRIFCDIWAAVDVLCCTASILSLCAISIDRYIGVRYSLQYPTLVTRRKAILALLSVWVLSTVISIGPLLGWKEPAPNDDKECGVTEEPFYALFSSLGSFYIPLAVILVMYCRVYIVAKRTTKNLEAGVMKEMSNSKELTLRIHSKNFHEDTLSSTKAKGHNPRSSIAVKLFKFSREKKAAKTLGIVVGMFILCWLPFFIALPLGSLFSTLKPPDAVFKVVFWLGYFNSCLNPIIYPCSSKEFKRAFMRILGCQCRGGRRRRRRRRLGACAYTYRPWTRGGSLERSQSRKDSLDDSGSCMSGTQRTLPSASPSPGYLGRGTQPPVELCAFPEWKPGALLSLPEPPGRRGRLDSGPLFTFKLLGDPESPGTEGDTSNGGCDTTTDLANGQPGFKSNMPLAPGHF
T4 sequence (P23944 whole entry): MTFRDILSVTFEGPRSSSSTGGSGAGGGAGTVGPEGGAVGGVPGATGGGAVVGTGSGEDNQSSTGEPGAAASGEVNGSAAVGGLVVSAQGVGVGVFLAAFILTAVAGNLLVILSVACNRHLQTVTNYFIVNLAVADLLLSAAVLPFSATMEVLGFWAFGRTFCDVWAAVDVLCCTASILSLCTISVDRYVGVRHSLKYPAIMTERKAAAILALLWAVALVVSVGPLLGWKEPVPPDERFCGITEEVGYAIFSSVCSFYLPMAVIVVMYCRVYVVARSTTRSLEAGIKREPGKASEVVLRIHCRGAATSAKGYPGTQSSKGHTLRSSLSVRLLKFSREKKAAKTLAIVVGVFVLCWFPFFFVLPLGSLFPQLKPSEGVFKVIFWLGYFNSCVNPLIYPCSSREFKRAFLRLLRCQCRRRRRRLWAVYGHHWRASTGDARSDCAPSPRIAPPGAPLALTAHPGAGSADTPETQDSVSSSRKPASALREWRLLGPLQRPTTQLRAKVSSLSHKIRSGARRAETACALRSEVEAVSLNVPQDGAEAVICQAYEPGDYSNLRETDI
T4 sequence (P43140 whole entry): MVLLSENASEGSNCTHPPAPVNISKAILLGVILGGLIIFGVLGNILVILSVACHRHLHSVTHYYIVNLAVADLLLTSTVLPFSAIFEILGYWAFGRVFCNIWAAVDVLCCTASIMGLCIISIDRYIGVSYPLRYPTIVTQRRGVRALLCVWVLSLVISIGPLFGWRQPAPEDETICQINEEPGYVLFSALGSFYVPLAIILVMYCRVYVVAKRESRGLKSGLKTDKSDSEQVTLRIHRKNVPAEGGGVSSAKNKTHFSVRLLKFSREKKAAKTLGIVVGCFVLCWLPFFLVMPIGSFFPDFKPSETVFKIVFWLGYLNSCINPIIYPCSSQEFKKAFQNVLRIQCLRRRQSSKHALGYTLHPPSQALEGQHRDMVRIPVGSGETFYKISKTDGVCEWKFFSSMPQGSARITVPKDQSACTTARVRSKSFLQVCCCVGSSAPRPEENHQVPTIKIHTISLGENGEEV

[7] = molecular target: T2, Adrenergic receptor alpha-1 (Rattus norvegicus); test: post-synaptic antagonist activity towards alpha-1 adrenergic receptor was determined. Concentration giving a dose response to phenylephrine (idazoxan=1) was reported.; assay type: functional
How it was run: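 Rat anococcygeus, postsynaptic α1 antagonism. At least five phenylephrine concentration–response curves were run alone, then at least four with the antagonist present.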

[8] = molecular target: T2, Adrenergic receptor alpha-1 (Rattus norvegicus); test: Alpha-1 adrenergic receptor binding activity relative to idazoxan.; assay type: protein assay
[9] = molecular target: T3, Adrenergic receptor alpha-2; test: Alpha-2 adrenergic receptor activity in a rat vas deferens assay. Values ranges from 8.25-9.35; assay type: tissue-based
How it was run: (§3)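 pA2 at presynaptic α2-adrenoreceptors in field-stimulated rat vas deferens. Tissue was held in Krebs solution (NaCl 118 mM, KCl 4.7 mM, CaCl2 2.5 mM, KH2PO4 1.2 mM, MgSO4 0.6 mM, NaHCO3 25 mM, dextrose 11.1 mM) gassed with 95% O2/5% CO2 at 30 °C. Stimulation was 3-ms pulses, 40 V, 0.1 Hz, with contractions recorded isometrically. Twitches were inhibited by clonidine (110 nM).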

[10] = molecular target: T4, Adrenergic receptor alpha-1; test: Alpha-1 adrenergic receptor activity in a rat anococcygeus. Values ranges from 6.17-6.38
[11] = molecular target: T3, Adrenergic receptor alpha-2; test: Alpha-2 adrenergic receptor antagonist activity in a rat vas deferens assay. Values ranges from […]; assay type: functional, tissue-based; how it was run: as §3
[12] = molecular target: T4, Adrenergic receptor alpha-1; test: Alpha-1 adrenergic receptor antagonist activity in a rat anococcygeus. Values ranges from 5.84-6.31; assay type: functional
[13] = molecular target: T3, Adrenergic receptor alpha-2; test: Alpha-2 adrenergic receptor antagonist activity in a rat vas deferens assay. Values ranges from 8.31-8.44; assay type: functional; how it was run: as §3
[14] = molecular target: T4, Adrenergic receptor alpha-1; test: Alpha-1 adrenergic receptor antagonist activity in a rat anococcygeus. Values ranges from 6.63-6.78; assay type: functional
[15] = molecular target: T3, Adrenergic receptor alpha-2; test: Alpha-2 adrenergic receptor antagonist activity in a rat vas deferens assay. Values ranges from 8.37-9.10; assay type: functional; how it was run: as §3
[16] = molecular target: T4, Adrenergic receptor alpha-1; test: Alpha-1 adrenergic receptor antagonist activity in a rat anococcygeus. Values ranges from 6.29-6.54; assay type: functional
[17] = molecular target: T3, Adrenergic receptor alpha-2; test: Alpha-2 adrenergic receptor antagonist activity in a rat vas deferens assay. Values ranges from 9.30-9.52; assay type: functional, tissue-based; how it was run: as §3
[18] = molecular target: T4, Adrenergic receptor alpha-1; test: Alpha-1 antagonist activity in a rat anococcygeus. Values ranges from 6.6-7.23; assay type: functional
[19] = molecular target: T3, Adrenergic receptor alpha-2; test: Alpha-2 adrenergic receptor antagonist activity in a rat vas deferens assay. Values ranges from 8.74-9.17; assay type: functional; how it was run: as §3
[20] = molecular target: T4, Adrenergic receptor alpha-1; test: Alpha-1 adrenergic receptor antagonist activity in a rat anococcygeus. Values ranges from 6.35-6.88; assay type: functional
[21] = molecular target: T2, Adrenergic receptor alpha-1 (Rattus norvegicus); test: post-synaptic antagonist activity towards adrenergic receptor was determined. Concentration giving a dose response to phenylephrine (idazoxan=1) was reported.; assay type: functional; how it was run: as §2
[22] = molecular target: T3, Adrenergic receptor alpha-2; test: Alpha-2 adrenergic receptor antagonist activity in a rat vas deferens assay. Values ranges from 7.80-8.14; assay type: functional, tissue-based
[23] = molecular target: T4, Adrenergic receptor alpha-1; test: Alpha-1 adrenergic receptor antagonist activity in a rat anococcygeus. Values ranges from 5.19-5.44; assay type: functional
[24] = molecular target: T3, Adrenergic receptor alpha-2; test: Alpha-2 adrenergic receptor activity in a rat vas deferens assay. Values ranges from 8.85-9.01; assay type: tissue-based; how it was run: as §3
[25] = molecular target: T4, Adrenergic receptor alpha-1; test: Alpha-1 adrenergic receptor antagonist activity in a rat anococcygeus. Values ranges from 6.53-7.08; assay type: functional

Row | SMILES | Ratio [1] | Relative potency [2] | potency relative to idazoxan [3] | Postsynaptic antagonist [7] | Relative potency [8] | further results
1 | C1=C(C2(C3=NCCN3)COc3ccccc3O2)CC1.Cl (stereo not drawn) | 2.3 | 0.3 | 0.3 | 0.13 | – | Relative potency [4]: 0.3; pA2 [5]: 8.21; pA2 [6]: 6.9
2 | CCCCOC1(C2=NCCN2)COc2ccccc2O1 (stereo not drawn) | 0.7 | 0.7 | 1.6 | 2.2 | 2.4 | pA2 [13]: 8.37; pA2 [14]: 6.7
3 | c1ccc(COC2(C3=NCCN3)COc3ccccc3O2)cc1 (stereo not drawn) | 0.7 | 1.5 | 2 | 3 | 1.2 | pA2 [15]: 8.68; pA2 [16]: 6.39
4 | CCCC1(C2=NCCN2)COc2ccccc2O1 (stereo not drawn) | 1.5 | 2.6 | 4.8 | 3.2 | 1.7 | pA2 [19]: 8.92; pA2 [20]: 6.56
5 | CC1(C2=NCCN2)COc2ccccc2O1.Cl (stereo not drawn) | 2.4 | 0.3 | 0.67 | – | 0.1 | Postsynaptic antagonist [21]: 0.28; pA2 [22]: 8.14; pA2 [23]: 5.44

More lines, main results first:

Row | Ratio [1] | Relative potency [2] | potency relative to idazoxan [3] | Postsynaptic antagonist [7] | Relative potency [8] | SMILES | further results
6 | 1.5 | 1.4 | 1.5 | 1 | 0.9 | CCCOC1(C2=NCCN2)COc2ccccc2O1 (stereo not drawn) | pA2 [9]: 8.64; pA2 [10]: 6.26
7 | 1.6 | 1.5 | 1 | 0.6 | 0.5 | CC(C)OC1(C2=NCCN2)COc2ccccc2O1 (stereo not drawn) | pA2 [11]: 8.67; pA2 [12]: 6.01
8 | 2.8 | 8.1 | 11 | 4 | 4 | COC1(C2=NCCN2)COc2ccccc2O1 (stereo not drawn) | pA2 [17]: 9.41; pA2 [18]: 6.91
9 | 0.8 | 2.6 | 5.9 | 7 | 2.6 | CCOC1(C2=NCCN2)COc2ccccc2O1.Cl (stereo not drawn) | pA2 [24]: 8.92; pA2 [25]: 6.74
